Measured values reported in ChEMBL document CHEMBL1938254, “Semisynthetic neoboutomellerone derivatives as ubiquitin-proteasome pathway inhibitors” (Bioorg Med Chem, 2012).
Values joined by “and” are separate entries in the source; they are usually repeats but may differ in a detail not shown here. Identical values can stand only once.

Experiments:
Format in all cases: cell-based
DLD-1 [1] = assay: Inhibition of 20S proteasome in human DLD1 cells transfected with 4Ub-Luc gene assessed as bioluminescence induction factor at 5 uM after 8 hrs by luciferase reporter gene assay relative to epoxomicin
In short: (§1)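 Stably transfected DLD-1 cells expressing 4Ub-Luc reporter, cultured in MEM with 5% heat-inactivated serum. Seeded at 10⁴ cells/well and treated with compound or solvent for 8 h. Luciferase activity in lysates read by luminometer. Induction factor = signal of treated over untreated cells, normalised to epoxomicin at 10^-7 M run in parallel (set to 100). IF ≥10 counted active.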

DLD-1 [2] = assay: Inhibition of 20S proteasome in human DLD1 cells transfected with 4Ub-Luc gene assessed as bioluminescence induction factor at 1 uM after 8 hrs by luciferase reporter gene assay relative to epoxomicin; in short: as §1
[3] = Inhibition of chymotrypsin-like activity of 20S proteasome in human DLD1 cells transfected with 4Ub-Luc gene using Succinyl-Leu-Leu-Val-Tyr-AMC as substrate after 6 hrs by spectrofluorometric analysis; settings: dld-1
In short: (§2)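 DLD-1 4Ub-Luc cells seeded at 10⁴ cells/well, exposed to compound or solvent for 6 h, then 30 min in reaction buffer (30 mM Tris–HCl pH 7.5, 1 mM ATP). Chymotrypsin-like and PGPH activities read with specific fluorogenic substrates.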

DLD-1 [4] = assay: Inhibition of 20S proteasome activity in human DLD1 cells transfected with 4Ub-Luc gene assessed as bioluminescence induction factor at 10 uM after 8 hrs by luciferase reporter gene assay relative to epoxomicin; in short: as §1
DLD-1 [5] = assay: Inhibition of 20S proteasome in human DLD1 cells transfected with 4Ub-Luc gene assessed as bioluminescence induction factor at 0.5 uM after 8 hrs by luciferase reporter gene assay relative to epoxomicin; in short: as §1
[6] = Inhibition of peptide-glutamyl-peptide-hydrolyzing activity of 20S proteasome in human DLD1 cells transfected with 4Ub-Luc gene using Z-Leu-Leu-Glu-AMC as substrate after 6 hrs by spectrofluorometric analysis; settings: dld-1; in short: as §2

Row | SMILES | fold change (FC) (DLD-1 [1]) | fold change (FC) (DLD-1 [2]) | IC50 [3] [µM] | fold change (FC) (DLD-1 [4]) | fold change (FC) (DLD-1 [5]) | IC50 [6] [µM]
1 | C=C(C(=O)[C@H](OC(C)=O)[C@@H](C)[C@H]1[C@@H](OC(C)=O)C[C@@]2(C)[C@@H]3CC[C@H]4[C@H](C)C(=O)C=C[C@@]45C[C@@]35CC[C@]12C)[C@@H](C)COC(=O)CCN(CC)CC | 11 | 26 | 10 | 2.7 | 1.5 | 9.4
2 | C=C(C(=O)[C@H](O)[C@@H](C)[C@H]1[C@@H](OC(C)=O)C[C@@]2(C)[C@@H]3CC[C@H]4[C@H](C)C(=O)C=C[C@@]45C[C@@]35CC[C@]12C)[C@@H](C)COC(=O)N1CCN(C)CC1 | 7.1 and 4.5 | 69 and 70 |  | 1.5 and 1.4 | 15.4 and 12 | 
3 | C=C(C(=O)[C@H](O)[C@@H](C)[C@H]1[C@@H](OC(C)=O)C[C@@]2(C)[C@@H]3CC[C@H]4[C@H](C)C(=O)C=C[C@@]45C[C@@]35CC[C@]12C)[C@@H](C)COCOC(C)=O | 34 | 40 | 22 | 3 | 1.7 | 31
4 | C=C(C(=O)[C@H](O)[C@@H](C)[C@H]1[C@@H](OC(C)=O)C[C@@]2(C)[C@@H]3CC[C@H]4[C@H](C)C(=O)C=C[C@@]45C[C@@]35CC[C@]12C)[C@@H](C)COC(=O)CN(C)C | 35 and 34 | 22 and 17 |  | 6.8 and 4 | 1.3 | 
5 | C=C(C(=O)[C@H](OC(=O)CNC(=O)OC(C)(C)C)[C@@H](C)[C@H]1[C@@H](OC(C)=O)C[C@@]2(C)[C@@H]3CC[C@H]4[C@H](C)C(=O)C=C[C@@]45C[C@@]35CC[C@]12C)[C@@H](C)COC(=O)CNC(=O)OC(C)(C)C | 33 | 47 | 21 | 17 | 4.3 | 38
6 | C=CC(=O)OC[C@H](C)C(=C)C(=O)[C@H](OC(C)=O)[C@@H](C)[C@H]1[C@@H](OC(C)=O)C[C@@]2(C)[C@@H]3CC[C@H]4[C@H](C)C(=O)C=C[C@@]45C[C@@]35CC[C@]12C | 18 | 20 | 14 | 2.2 | 1.4 | 13
7 | C=CCOC[C@H](C)C(=C)C(=O)[C@H](OC(C)=O)[C@@H](C)[C@H]1[C@@H](OC(C)=O)C[C@@]2(C)[C@@H]3CC[C@H]4[C@H](C)C(=O)C=C[C@@]45C[C@@]35CC[C@]12C | 49 | 15 | 100 | 19 | 1.8 | 100
8 | C=C(C(=O)[C@H](OC(C)=O)[C@@H](C)[C@H]1[C@@H](OC(C)=O)C[C@@]2(C)[C@@H]3CC[C@H]4[C@H](C)C(=O)C=C[C@@]45C[C@@]35CC[C@]12C)[C@@H](C)COC | 44 | 40 | 86 |  | 1.4 | 100
9 | C=C(C(=O)[C@H](OC(C)=O)[C@@H](C)[C@H]1[C@@H](OC(C)=O)C[C@@]2(C)[C@@H]3CC[C@H]4[C@H](C)C(=O)C=C[C@@]45C[C@@]35CC[C@]12C)[C@@H](C)COC(=O)CCC(=O)O | 20 and 15 | 45 and 61 | 25 | 4.4 and 3.7 | 1.4 and 2 | 37
10 | COCC(C(=O)[C@H](O)[C@@H](C)[C@H]1[C@@H](OC(C)=O)C[C@@]2(C)[C@@H]3CC[C@H]4[C@H](C)C(=O)C=C[C@@]45C[C@@]35CC[C@]12C)[C@@H](C)CO (stereo not given in full) | 1.2 | 1.1 |  | 2.6 | 0.9 | 
11 | C=C(C(=O)[C@H](OC(C)=O)[C@@H](C)[C@H]1[C@@H](OC(C)=O)C[C@@]2(C)[C@@H]3CC[C@H]4[C@H](C)C(=O)C=C[C@@]45C[C@@]35CC[C@]12C)[C@@H](C)COP(=O)(O)O | 3 and 4.4 | 0.9 and 1 | 92 | 46 and 51 |  | > 1000
12 | CC(=O)O[C@H]1C[C@@]2(C)[C@@H]3CC[C@H]4[C@H](C)C(=O)C=C[C@@]45C[C@@]35CC[C@]2(C)[C@H]1[C@H](C)[C@@H](O)C(=O)C=C(C)C | 5.2 | 1.1 | > 1000 | 53 |  | > 1000
13 | C=C(C(=O)[C@H](OC(=O)CNC(=O)OC(C)(C)C)[C@@H](C)[C@H]1[C@@H](OC(C)=O)C[C@@]2(C)[C@@H]3CC[C@H]4[C@H](C)C(=O)C=C[C@@]45C[C@@]35CC[C@]12C)[C@@H](C)CO | 36 | 14 |  | 5 | 2 | 
14 | C=C(C(=O)[C@H](OC(C)=O)[C@@H](C)[C@H]1[C@@H](OC(C)=O)C[C@@]2(C)[C@@H]3CC[C@H]4[C@H](C)C(=O)CC[C@@]45C[C@@]35CC[C@]12C)[C@@H](C)CO | 45 | 0.9 | 17 | 48 |  | 13
15 | C=C(C(=O)[C@H](OC(C)=O)[C@@H](C)[C@H]1[C@@H](OC(C)=O)C[C@@]2(C)[C@@H]3CC[C@H]4[C@H](C)/C(=N/O)C=C[C@@]45C[C@@]35CC[C@]12C)[C@@H](C)CO | 103 | 1 |  |  | 1 | 
16 | CC(=O)O[C@H]1C[C@@]2(C)[C@@H]3CC[C@H]4[C@H](C)C(=O)C=C[C@@]45C[C@@]35CC[C@]2(C)[C@H]1[C@H](C)[C@@H](OC(C)=O)C(=O)C=C(C)C | 34 | 1.1 | > 1000 | 44 |  | > 1000
17 | C=C(C(=O)[C@H](OC(C)=O)[C@@H](C)[C@H]1[C@@H](OC(C)=O)C[C@@]2(C)[C@@H]3CC[C@H]4[C@H](C)C(=O)C=C[C@@]45C[C@@]35CC[C@]12C)[C@@H](C)COC(=O)CNC(=O)OC(C)(C)C | 43 | 14 | 92 | 10 |  | > 1000
18 | C=C(C(=O)[C@H](OC(C)=O)[C@@H](C)[C@H]1[C@@H](OC(C)=O)C[C@@]2(C)[C@@H]3CC[C@H]4[C@H](C)C(=O)C=C[C@@]45C[C@@]35CC[C@]12C)C(C)C | 74 | 7.2 | > 1000 | 19 |  | > 1000
19 | C=C(C(=O)[C@H](OC(C)=O)[C@@H](C)[C@H]1[C@@H](OC(C)=O)C[C@@]2(C)[C@@H]3CC[C@H]4[C@H](C)/C(=N/OCc5ccccc5)C=C[C@@]45C[C@@]35CC[C@]12C)[C@@H](C)CO | 12 | 0.8 | 10 | 5.6 |  | 11
20 | C=C(C(=O)[C@H](O)[C@@H](C)[C@H]1[C@@H](OC(C)=O)C[C@@]2(C)[C@@H]3CC[C@H]4[C@H](C)C(=O)C=C[C@@]45C[C@@]35CC[C@]12C)C(C)C | 65 | 2.4 | > 1000 | 20 |  | > 1000
